Screening data from PubChem BioAssay.
Hep lipid drop: hepatic lipid droplet formation modulation. inhibition, % at 6.5 µM. AML12 mouse hepatocytes, oleate lipid droplets, BODIPY imaging. AID 1656. 0.4% of 240,000 active;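 active = lipid droplet intensity inhibited by at least 50%, with more than 500 cells counted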
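Assay system: AML12 hepatocytes (mouse) / Also added: 100 µM oleic acid challenge / Times: overnight treatment with compound plus oleate / Detection: high-content imaging of BODIPY-stained droplets and DAPI nuclei / Evaluation: % inhibition of lipid droplet signal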
AHR activator: human AHR activation; activation, % at 5 µM; 2.5% of 320,000 active; P35869; AID 2796; AHR-responsive luciferase reporter cells, luminescence; in the data active = activation above about 47%
SR-BI HDL uptake: inhibitors of mouse SR-BI mediated HDL lipid uptake; Q61009; ldlA[mSR-BI] CHO cells, DiI-HDL uptake fluorescence, 3 h; inhibition, % at 12.5 µM; 0.96% of 320,000 active; AID 488896;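 active = mean replicate inhibition of at least 70% and a set share of replicates each scoring 70 or more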
Yeast superoxide: caloric restriction mimetics inhibiting age-related superoxide in yeast; superoxide response (% of plate mean), % at 10 µM; 0.18% of 330,000 active; S. cerevisiae aged cells, superoxide DHE fluorescence; stronger effect = lower value;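 active = superoxide response under a set limit, about three screen SD below normal, cut at about 65% in these data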;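 note: yeast aged for seven days with compound at 30 °C before DHE staining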
SR-BI DiI-HDL act: SR-BI HDL lipid transfer activation; 0.096% of 320,000 active; AID 504775; CHO ldlA[mSR-BI] cells, DiI-HDL uptake fluorescence, 3 h; 100 = double the neutral-control signal; activation, % at 12.5 µM;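 active = mean replicate activation of at least 60% and every replicate at or above 60%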
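Assay system: CHO ldlA[mSR-BI] cells, LDL receptor-null, SR-BI overexpressing; medium: Ham's F12 with 0.5% BSA, HEPES 25 mM, pH 7.4; also added: DiI-HDL 10 µg/mL; timing: 3 h uptake period with compound, 37 °C; signal: DiI fluorescence, bottom read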
SMARCA2 act: SMARCA2 function activation, primary screen. AID 652017. 1% of 370,000 active. MG213 cells, MMTV-luciferase reporter, dexamethasone, overnight. activation, % at 9.1 µM; in the data active = activation above about 7.8%
Numbers stand for hits; 0 = inactive; - = not tested or not shown; ! = not confirmed by another sample. Sampled rows, rich in hits. Any-hit rate of the full collection: about 4.3%.

SMILES	Hep lipid drop	AHR activator	SR-BI HDL uptake	Yeast superoxide	SR-BI DiI-HDL act	SMARCA2 act
O=C(NCCc1ccccc1)c1cc2ncc(Br)cn2n1	0	0	0	0	0	8.1
COc1cccc(-c2nnc(Nc3nc4c(F)cccc4s3)o2)c1	0	64.4	0	0	0	0
COc1cc([N+](=O)[O-])ccc1NC(=O)CSc1nc2ccccc2n1-c1ccccc1	0	61.3	-	0	-	0
O=C(Nc1cccc([N+](=O)[O-])c1)c1cnccn1	0	0	0	0	0	0
O=S1(=O)c2ccc(N3CCSCC3)cc2Oc2ccccc2CN1Cc1cn(Cc2cccc(C(F)(F)F)c2)nn1	-	-	-	-	-	0
COC(=O)C1=C(C)N(Cc2ccccc2C(F)(F)F)C(=NCc2cccc(C(F)(F)F)c2)NC1c1ccc(F)cc1 (configuration not stated)	-	-	-	-	-	0
CCOC(=O)c1c(NC(=O)C2=C(C)NC(=S)NC2c2ccc(F)cc2F)sc(C)c1C (configuration not stated)	0	0	0	0	0	0
Cc1cccc(C(=O)Nc2c(-c3ccccc3)nc3ncccn23)c1	-	-	-	-	-	0
CCN(CC)c1ccc(/C=N/NC(=O)Cc2nnc(NC(=O)Nc3ccccc3)s2)cc1	0	0	91	0	0	0
CC1=C(CC(=O)c2ccc(Cl)cc2)C(=O)c2ccccc2C1=O	-	55	0	0	0	0
O=C(N[C@H](Cc1ccccc1)C(=O)N1CCN(c2ncccn2)CC1)[C@H]1O[C@@H](n2ccc(=O)[nH]c2=O)[C@H](O)[C@@H]1O	-	-	-	-	-	0
COc1ccccc1/C=N/NC(=O)c1ccc(NC(=O)c2cccc([N+](=O)[O-])c2)cc1	0	0	-	0	-	-
C/C(=N\Nc1nc2ccccc2[nH]1)c1ccccn1	0	0	0	0	0	0
Oc1ccccc1-c1cc(-c2cccc(F)c2)n[nH]1	-	72.3	0	0	0	0
Nc1ccc(C(=O)Nc2ccc(OC(F)(F)C(F)F)c(NC(=O)c3ccc(N)cc3)c2)cc1	0	0	76.9	0	0	0
Cc1ccc(C)c(NC(=O)C(OC(=O)c2cnc(C)cn2)c2ccccc2)c1 (configuration not stated)	-	70	0	0	0	0
COc1ccc(S(=O)(=O)Nc2ccccc2)cc1	-	0	0	0	0	0
Cc1cc(NC(=O)c2cccs2)n(-c2nc3ccccc3[nH]2)n1	0	0	93	0	0	0
CCn1c2ccccc2c2cc(NC(=O)COC(=O)c3ccc(F)cc3Cl)ccc21	-	-	-	-	-	0
COc1cc(NC(=O)c2ccccc2)c(OC)cc1NC(=O)CN1C(=O)NC2(CCCCC2)C1=O	-	0	77	0	0	0
Clc1cc(Cl)cc(Nc2ncnc(-n3cccc3)n2)c1	0	54.1	0	0	0	0
O=C(N/N=C/c1cc(Cl)ccc1O)c1ccncc1	0	0	115	0	0	0
COC(=O)[C@]12C[C@H](CC(=O)NCc3cccc(C(F)(F)F)c3)C(=O)N(Cc3ccccc3)C1=C[C@H](C1CCCC1)O[C@@H]2C	-	-	-	-	-	0
CCNC(=O)Nc1ccc2c(c1)C(=O)N(C)[C@H]1CC[C@@H](CC(=O)NCCN3CCCC3)O[C@@H]1CO2	-	-	-	-	-	0
CCN(C[C@H]1[C@@H](c2ccc(C3=CCCC3)cc2)[C@H](CO)N1Cc1ccccn1)S(=O)(=O)c1ccccc1[N+](=O)[O-]	-	-	-	-	-	0
SMILES	Hep lipid drop	AHR activator	SR-BI HDL uptake	Yeast superoxide	SR-BI DiI-HDL act	SMARCA2 act
O=C1CCCC2=C1[C@@]1(O[C@H]3C=CC=CN23)C(=O)N(c2ccccc2)c2ccccc21	-	-	-	-	-	0
CCN(CC)C(=O)CC[C@H]1CC[C@]2(CCCN(Cc3ccncc3)C2)O1	-	-	-	-	-	0
COc1ccc(N(CC(=O)Nc2ccc3c(c2)OCO3)S(=O)(=O)c2c(C)nn(C)c2C)cc1	0	59.5	0	0	0	0
O=S(=O)(Nc1ccc(-c2nc3cccnc3s2)cc1)c1ccccc1F	0	56	0	0	0	0
COc1ccc(NC(=O)c2cc3c(s2)CCC3)cc1S(=O)(=O)N1CCOCC1	0	0	70	0	0	0
COCCCNC(=O)c1ccc(Cn2c(=O)c3ccccc3n(CC(=O)NCCc3ccc(OC)c(OC)c3)c2=O)cc1	0	0	80.8	0	0	0
O=C1/C(=C/c2c[nH]c3ccccc23)CCC/C1=C\c1c[nH]c2ccccc12	0	65	89	0	0	0
O=C1C2CCCN2C(c2ccccc2F)N1c1ccc(Cl)cc1 (configuration not stated)	-	52	0	0	0	0
CC(=O)Nc1nc(-c2ccc(Cl)cc2)ns1	0	84	0	0	0	0
CC(C)c1ccc(C(O)Cc2nc3ccccc3n2C)cc1 (configuration not stated)	0	70.1	0	0	0	0
C=CCN=C1NC(c2ccccc2C(F)(F)F)C(C(=O)OC)=C(C)N1Cc1cccc(C(F)(F)F)c1 (configuration not stated)	-	-	-	-	-	0
O=C(CN1CCN(c2ccc(O)cc2)CC1)Nc1ccccc1C(=O)NCCc1ccccc1	-	74.4	0	0	0	0
COC(=O)c1cc(S(=O)(=O)N2CCN(c3cccc(C(F)(F)F)c3)CC2)cn1C	-	-	-	-	-	0
Clc1ccccc1-c1nc(-c2ccccc2)n[nH]1	-	66	0	0	0	0
C[C@@H]1OC(C2CCCCC2)N(C)[C@H]2C[C@H]3c4[nH]c5cccc(-c6cccc(F)c6)c5c4CCN3C(=O)[C@@H]12 (some centres not stated)	-	-	-	-	-	0
CCOc1ccccc1C(=O)N(Cc1ccco1)C1CCS(=O)(=O)C1 (configuration not stated)	-	0	0	0	0	0
COc1cccc(C2c3c(oc4ccccc4c3=O)C(=O)N2Cc2ccco2)c1 (configuration not stated)	-	82	-	0	-	0
CCOC(=O)CNc1ccc(C(=O)OCC)cc1[N+](=O)[O-]	0	0	0	0	0	0
COc1ccc(C(=O)COc2ccccc2C(N)=O)cc1	0	0	0	0	0	0
CCOC(=O)c1c(C)[nH]c(C(=O)OCc2ccc(C)cc2)c1C	0	48.6	0	0	0	0
COc1cccc(/C=N/NC(=O)c2nc(-c3ccccc3)cc(-c3ccccc3)n2)c1	-	0	81	0	0	0
O=C(Nc1ccnc(-c2cccnc2)n1)c1cccs1	0	64	0	0	0	0
CCCCN1CC(COCc2ccccc2)Oc2cccc(N3CCCCC3)c2S1(=O)=O (configuration not stated)	-	-	-	-	-	0
COc1cc(/C=C/C(=O)Nc2cccc(S(=O)(=O)N3CCOCC3)c2)ccc1OCC#N	-	0	78	0	0	0
COc1ccc(OC)c(NC(=O)Nc2ccc(O)c3ccccc23)c1	-	49	0	0	0	0
SMILES	Hep lipid drop	AHR activator	SR-BI HDL uptake	Yeast superoxide	SR-BI DiI-HDL act	SMARCA2 act
Cc1nc2cc[nH]n2c(=O)c1CCc1ccccc1	-	-	-	-	-	0
COc1cccc(C2NC(=S)NC(C)=C2C(C)=O)c1 (configuration not stated)	-	-	-	-	-	0
CN1CCc2c(sc3c2c(=O)n(-c2ccc(Cl)cc2)c2nncn32)C1	-	0	0	0	0	0
COc1ccc(Nc2nc(-c3sc(C)nc3C)cs2)cc1	-	0	0	0	0	0
C/C(=N\Nc1ccccn1)c1ccc2c(c1)OCO2	0	58.9	0	0	0	0
COc1cc(/C=N/NC(=O)c2cccnc2)ccc1OCC(=O)Nc1c(C)cc(C)cc1C	0	0	71	0	0	0
